# Screening data: PubChem, Sanford-Burnham Center for Chemical Genomics
# bIAP inh: bovine intestinal alkaline phosphatase inhibitors, primary screen, selectivity assay for TNAP inhibitor project, biochemical, bovine IAP, CDP-star luminescence; alkaline phosphatase, intestinal [Bos taurus]; purified bovine IAP, 30 min; inhibition, % at 20 µM; 190,000 tested, under 10 active; AID 1019, 2008;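 active = over 50% inhibition of intestinal alkaline phosphatase at 20 µM in the single-dose screen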
#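 Assay system: bovine IAP enzyme; medium: DEA buffer 100 mM, pH 9.8, with MgCl2 1.0 mM, ZnCl2 0.02 mM; doses: 20 µM single dose; incubation: enzyme reaction for 30 min at room temperature; detection: CDP-star luminescence signal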
# mIAP inh: inhibitors of mouse IAP, primary screen, biochemical, luminescence, uHTS; intestinal alkaline phosphatase [Mus musculus]; purified mouse IAP, CDP-Star luminescence, 30 min; inhibition, % at 10 µM; 330,000 tested, 0.2% active; AID 2806, 2010;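 active = inhibition of at least 40% at 10 µM in the primary screen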;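 also: plate controls were DMSO with enzyme for no effect and no enzyme wells for full effect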
# hIAP block: human IAP inhibitors, primary screen, biochemical, luminescence, uHTS. Intestinal-type alkaline phosphatase (Homo sapiens), P09923. purified IAP, CDP-Star luminescence, 30 min. 330,000 tested, 0.12% active. inhibition, % at 10 µM;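 active = inhibition reaching a set limit with compound at 10 µM in the primary screen, cut at about 35% in these data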;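 also: plate controls were DMSO wells with enzyme for no effect and no-enzyme buffer wells for full effect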
# Target sequence (P09923 whole entry, looked up): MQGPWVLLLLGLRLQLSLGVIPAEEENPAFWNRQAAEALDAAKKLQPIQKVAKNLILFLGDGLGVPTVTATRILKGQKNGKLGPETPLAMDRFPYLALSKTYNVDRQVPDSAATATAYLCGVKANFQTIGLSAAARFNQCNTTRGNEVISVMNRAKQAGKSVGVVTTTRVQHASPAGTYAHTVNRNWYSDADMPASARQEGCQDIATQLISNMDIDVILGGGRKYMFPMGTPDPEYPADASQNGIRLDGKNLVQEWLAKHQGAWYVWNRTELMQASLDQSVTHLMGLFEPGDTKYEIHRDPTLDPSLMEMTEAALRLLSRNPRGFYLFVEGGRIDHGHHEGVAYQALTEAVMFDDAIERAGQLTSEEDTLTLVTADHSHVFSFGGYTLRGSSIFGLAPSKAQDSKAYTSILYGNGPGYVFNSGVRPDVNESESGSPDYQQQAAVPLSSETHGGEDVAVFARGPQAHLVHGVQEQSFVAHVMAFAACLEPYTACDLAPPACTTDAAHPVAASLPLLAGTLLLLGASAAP
# hIAP act: human IAP activators, primary screen, biochemical, luminescence, uHTS; activation factor at 10 µM; Intestinal-type alkaline phosphatase (Homo sapiens), P09923; 330,000 tested, 0.16% active; AID 2524, 2010; purified human IAP, CDP-Star luminescence, 30 min; active compounds read high; 1 = vehicle-only enzyme, 0 = enzyme-free background;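 active = activation factor of the enzyme at least 2-fold when tested at 20 µM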
# mIAP act: activators of mouse IAP, primary screen, biochemical, luminescence, uHTS; AID 2805, 2010; muIAP, CDP-Star luminescence, 30 min; active compounds read high; 1 = vehicle-only enzyme signal, 0 = enzyme-free wells; intestinal alkaline phosphatase [Mus musculus]; 330,000 tested, 0.24% active; activation factor at 10 µM;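 active = activation factor of at least 2 at 20 µM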
#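 also added = chemiluminescent substrate CDP-Star | test system = mouse IAP enzyme | signal = chemiluminescence readout | compound = DMSO-dissolved test compounds | incubation = 30 min at room temperature | benchmarks = DMSO wells, no-enzyme wells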
# bIAP activator: bovine intestinal alkaline phosphatase activators, primary screen, biochemical, bovine IAP, CDP-star luminescence; purified bovine IAP, 30 min; active compounds read high; fold of DMSO-control signal, blank-subtracted; activation factor at 20 µM; 200,000 tested, 0.17% active; AID 1016, 2008;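 active = activation factor of 2 or more at 20 µM, a signal rise over negative controls twice the positive control's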
# hIAP act conf: human IAP activators, confirmation, biochemical, luminescence, single concentration, uHTS hits; shares compounds with hIAP act; purified IAP, CDP-Star luminescence, 30 min; active compounds read low; activation (%Activity, negative = activation), % at 8.3 µM; 880 tested, 10% active; AID 434926, 2010;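 active = at least twofold enzyme activation in any of six single-dose repeats, which the averaged readout prints as negative percent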
# * hit, by the source's call; . = no result shown. Hits are enriched below; roughly 0.72% of the tested compounds scored in any of these assays.
SMILES,bIAP inh,mIAP inh,hIAP block,hIAP act,mIAP act,bIAP activator,hIAP act conf
O=c1[nH]n(Cc2ccccc2)c2ccccc12,.,-0.9,-11.0,1.11,1.01,.,.
COC(=O)/C=C1\N/C(=N/c2nc(C)c3cc(OC)ccc3n2)NC1=O,.,0.6,-154.1,2.54*,0.994,.,-12.5
CCn1cc(CN2CCN(C)C(CCO)C2)c2ccccc21 (stereo unspecified),.,-2.5,-184.8,2.85*,1.02,.,29.1
Cc1ccc(S(=O)(=O)N2CCN(C(=O)CCn3cncn3)CC2)cc1,.,-5.4,36.0*,0.64,1.05,.,-52.8
CCOc1ccc(CNC(=O)Cn2ccc3cc(S(=O)(=O)N4CCCC4)ccc32)cc1,.,-15.2,-8.7,1.09,1.15,.,.
C[C@]12C(=O)N(c3ccc(Br)cc3)C(=O)N1[C@H]1c3ccccc3OC[C@@H]1[C@H]2c1ccccc1,.,-4.7,6.4,0.936,1.05,.,.
O=C(CN1CCN(C(=O)C2COc3ccccc3O2)CC1)Nc1ccccc1 (stereo unspecified),.,8.9,39.9*,0.601,0.911,.,-9.0
CNc1nnc(Sc2ncccc2[N+](=O)[O-])s1,.,5.8,-7.8,1.08,0.942,.,.
O=C(NN1C(=O)/C(=C/c2ccc(O)cc2)SC1=S)c1cccc(O)c1,.,22.8,36.8*,0.632,0.772,.,-5.0
S=C(NCc1ccncc1)Nc1ccc(Cl)cc1,6.5,-7.6,-100.5,2*,1.08,0.9,6.6
CN1/C(=C\C(=O)CSc2nnc(NCc3ccccc3)s2)C(C)(C)c2ccccc21,22.4,-2.0,-2.4,1.02,1.02,0.8,.
COc1ccc(NC(=S)NCCC(c2ccccc2)c2ccccc2)c(OC)c1,-38.2,-76.9,-2.2,1.02,1.77,1.4,.
CCOC(=O)/C=C/C(=O)OCC(=O)N1CCN(C(=O)c2ccco2)CC1,.,6.9,-6.6,1.07,0.931,.,.
Cn1cccc1C(=O)OCC(=O)NC(=O)NC1CCCCC1,-10.2,3.6,-2.5,1.02,0.964,1.1,.
CCCc1ncc(C(O)c2ccccc2OC)n1C (stereo unspecified),7.7,4.3,-1.1,1.01,0.957,0.9,.
C(=N\Nc1nc(-c2cccnc2)nc2ccccc12)/c1ccccc1,.,0.8,-1.5,1.01,0.992,.,.
Cn1c(=O)c2sccc2n2c(CCCC(=O)N3CCN(c4ccccn4)CC3)nnc12,.,-3.4,2.4,0.976,1.03,.,.
Oc1ccc(-c2csc(-c3cccnc3)n2)cc1O,.,24.8,40.9*,0.591,0.752,.,5.9
CCOc1ccc(CCNC(=O)c2cc(-c3ccccc3)c(N3CCOCC3)s2)cc1OCC,.,-116.1,-152.5,2.52*,2.16*,.,1.0
O=C(CNC(=S)N(CCCN1CCOCC1)Cc1cccs1)NCc1ccc(Cl)cc1,.,-8.1,-186.3,2.86*,1.08,.,-51.1
COc1ccc(S(=O)(=O)NCC2CCCN(C(=O)CCSC)C2)cc1 (stereo unspecified),.,-2.4,-21.6,1.22,1.02,.,.
COCCOc1cc(NC(=O)CS(=O)(=O)CC(=O)N(C)C)c(Cl)cc1Cl,-12.6,6.5,-4.9,1.05,0.935,1.1,.
c1ccc(-c2nnc(-c3ccccc3)o2)cc1,1.5,-0.8,12.9,0.871,1.01,1,.
CCNC(=S)NNC(=O)CSc1nc2ccccc2[nH]1,-29.0,-10.5,-142.9,2.43*,1.1,1.3,-30.3
Cc1cc(C)cc(NC(=S)N2CCCC2)c1,.,-0.2,35.6*,0.644,1,.,-26.7
SMILES,bIAP inh,mIAP inh,hIAP block,hIAP act,mIAP act,bIAP activator,hIAP act conf
N#Cc1cn(-c2cccc(C(F)(F)F)c2)c(=O)[nH]c1=O,.,-1.4,-10.6,1.11,1.01,.,.
Fc1cccc(Cl)c1/C=N/n1c(-c2cccnc2)n[nH]c1=S,9.2,1.8,2.3,0.977,0.982,0.9,.
COc1cc(/C=N/NC(=O)CSc2n[nH]c(=O)[nH]c2=O)cc(OC)c1O,-0.7,4.4,-17.7,1.18,0.956,1,.
CN(C)c1ccc(/C=C2/C=C(c3ccc4c(c3)CCCC4)OC2=O)cc1,.,33.3,42.6*,0.574,0.667,.,4.2
Cc1ccc(C)c(NC(=O)CCC(=O)NNC(=S)Nc2ccccc2)c1,-46.7,20.9,-80.5,1.8,0.791,1.5,.
COc1ccc2[nH]c3c(NCc4ccco4)ncnc3c2c1,25.0,-48.1,-18.9,1.19,1.48,0.8,.
COC(=O)c1[nH]c2ccccc2c1NC(=O)CNC1CCCCC1,3.9,3.8,53.0*,0.47,0.962,1,-31.7
CCOC(=O)c1ccc(NC(=O)c2nc[nH]c2C(=O)NCCCCNC(=O)c2[nH]cnc2C(=O)Nc2ccc(C(=O)OCC)cc2)cc1,.,-10.1,-67.2,1.67,1.1,.,.
CC1=C/C(=C\C=C(C#N)C#N)N(C)c2ccccc21,.,24.3,36.2*,0.638,0.757,.,4.2
Oc1ccc(N=Nc2c(O)ccc3ccccc23)cc1,40.8,32.2,44.7*,0.553,0.678,0.6,-91.9*
CSCCC(NC(=O)C1CCC(C)CC1)C(=O)Nc1ccc(NC(C)=O)cc1 (stereo unspecified),.,3.8,-9.2,1.09,0.962,.,.
Cc1onc(-c2ccccc2Cl)c1C(=O)OCC(=O)N1CCCCC1,.,3.5,-6.0,1.06,0.965,.,.
CCSc1nnc(NC(=O)CSc2sc3c(O)cc(=O)[nH]c3c2C#N)s1,.,36.5,3.6,0.964,0.635,.,.
c1ccc(-c2nc(NCCCN3CCOCC3)c3ccccc3n2)cc1,3.9,-0.1,-104.0,2.04*,1,1,-9.4
Fc1ccccc1NC(=S)NCCc1cccc(Cl)c1,.,-35.6,-18.5,1.19,1.36,.,.
Cc1nc2c3ccccc3nc(NNC(=O)CCC(=O)N3CCN(c4ccc(F)cc4)CC3)n2n1,.,6.0,22.0,0.78,0.94,.,.
COc1cc(/C=C2\SC(=S)N(NC(=O)c3ccc(O)c(OC)c3)C2=O)ccc1O,.,26.4,45.7*,0.543,0.736,.,-49.6
COc1cc(OC)cc(-c2nnc(Nc3nc4c(F)cccc4s3)o2)c1,6.2,18.9,-103.0,2.03*,0.811,0.9,-1.2
COC(CNC(=O)CNC(=S)N(CCCN1CCOCC1)Cc1cccs1)OC,7.8,-18.2,-28.2,1.28,1.18,0.9,.
Cc1nn2c(C(F)(F)F)cc(-c3ccc(Cl)cc3)nc2c1C(=O)N1CCOCC1,8.1,-1.6,-177.1,2.77*,1.02,0.9,7.6
COc1cccc(CNC(=O)COC(=O)c2ccc(Cl)s2)c1,.,-8.4,-23.9,1.24,1.08,.,.
